Compounds with a hit are over-represented: about 1.8% of the library has one in this group of screens.
SIAE inh – blocks human sialic acid acetylesterase; AID 1053197; inhibition, % at 9.66 µM; 0.69% of 370,000 active; SIAE FP-Rh probe binding, fluorescence polarization;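 active = inhibition above a cutoff: mean of compounds within the control limits plus 3 SD of those, cut at about 17% in these data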
TCR-CD3 inh – blocks the human TCR-CD3 interaction | TAMRA-labeled TCR probe fluorescence, biochemical | AID 651800 | inhibition, % at 9.4 µM | 0.37% of 360,000 active;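 also: recombinant mutant TCR 2C K166C tagged with TAMRA read by polarization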
HTRA1 inh – inhibitors of human serine peptidase HTRA1. inhibition, % at 5.96 µM. recombinant HTRA1, FP-rhodamine activity-based probe, fluorescence polarization. 0.5% of 340,000 active; in the data active = inhibition above about 36%
ABHD4 inh – inhibitors of mouse ABHD4 | Q8VD66 | purified mABHD4, FP-Rh probe fluorescence polarization | inhibition, % at 8.92 µM | 0.54% of 370,000 active | AID 720543;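 active = inhibition exceeding the mean over every tested compound plus 3 SD, cut at about 30% in these data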
Target sequence (Q8VD66 whole entry, looked up): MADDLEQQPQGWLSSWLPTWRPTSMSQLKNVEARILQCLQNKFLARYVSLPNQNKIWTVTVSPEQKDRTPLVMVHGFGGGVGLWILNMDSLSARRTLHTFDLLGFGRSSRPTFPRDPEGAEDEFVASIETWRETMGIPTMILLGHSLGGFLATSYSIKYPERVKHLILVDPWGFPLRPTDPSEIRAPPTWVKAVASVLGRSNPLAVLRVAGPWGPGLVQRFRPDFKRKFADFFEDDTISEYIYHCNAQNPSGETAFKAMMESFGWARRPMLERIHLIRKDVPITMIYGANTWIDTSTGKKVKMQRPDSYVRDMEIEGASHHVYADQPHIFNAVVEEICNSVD
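Material: mouse ABHD4 enzyme, wild type; Benchmarks: S159A mutant high control, sample median low control; Buffer or medium: HEPES pH 7.0, NaCl, Pluronic buffer; Signal: fluorescence polarization; Read-out: percent inhibition of probe binding, normalized to plate controls; Timing: pre-incubation 45 min, probe exposure 60 min, at 25 °C; Dosing: 8.92 µM, single dose.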
ARNT-TACC3 inh – ARNT/TACC3 interaction disruption. Q9Y6A5. AlphaScreen His-ARNT PAS-B/GST-TACC3 binding, luminescence; TACC3 fragment carries E629A point mutation. inhibition, % at 9.99 µM. 0.66% of 390,000 active. AID 623870;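 active = mean inhibition of replicates at least 50% and at least half of replicates each reaching 50%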
BSA probe FL – interferes with TAMRA-BSA probe, flagging TCR-CD3 hits. shares compounds with TCR-CD3 inh. TAMRA-labeled BSA probe fluorescence counterscreen. inhibition, % at 9.4 µM. 10% of 1,200 active. AID 652035; in the data active = inhibition above about 23%
TCR-CD3 inh conf – confirmation of human TCR-CD3 interaction inhibitors; shares compounds with TCR-CD3 inh; TAMRA-labeled TCR probe fluorescence binding assay; inhibition, % at 9.4 µM; 48% of 1,200 active; AID 652036
Each line names hits and unclear results; the compound was inactive in the other large screens (follow-up assays come after a bar, where shown). Rule as the data show it, unless noted: active = inhibition above about 19%; inactive = the rest.

O=C(O)c1ccccc1C(=O)Nc1ccc(S(=O)(=O)Nc2nccs2)cc1	TCR-CD3 inh 38 | BSA probe FL inactive | TCR-CD3 inh conf inactive
N#CCC(=O)Nc1ccc(C(=O)OCC(=O)Nc2cc(-c3ccccc3)nn2-c2ccccc2)cc1	TCR-CD3 inh 52.3 (no result: ARNT-TACC3 inh) | BSA probe FL inactive | TCR-CD3 inh conf 21.3
O=C(CCNC(=O)c1ccc(Br)cc1)NNC(=O)c1ccccc1O	TCR-CD3 inh 23 | BSA probe FL inactive | TCR-CD3 inh conf 20
CCCCn1c(N)c(N(CCOC)C(=O)c2cc(-c3ccco3)nc3ccccc23)c(=O)[nH]c1=O	TCR-CD3 inh 21.8 | BSA probe FL inactive | TCR-CD3 inh conf inactive
CO[C@@H]1CC[C@H]2CCN(C)C(=O)C[C@@H](c3ccccc3)CN(C)C(=O)c3cccc(C#N)c3OC[C@H]1O2	none (no result: SIAE inh, TCR-CD3 inh, HTRA1 inh, ABHD4 inh)
Cc1nc(C)c(-c2csc(Nc3ccc(N)cc3)n2)s1	none
C[C@@H]1CN([C@@H](C)CO)C(=O)Cc2cc(NS(=O)(=O)c3cccs3)ccc2O[C@@H]1CN(C)C(=O)Nc1ccccc1	none (no result: SIAE inh, TCR-CD3 inh, HTRA1 inh, ABHD4 inh)
COc1ccc(NC(=O)N[C@H]2CC[C@@H](CCNS(=O)(=O)c3ccccc3F)O[C@H]2CO)cc1	none (no result: SIAE inh, TCR-CD3 inh, HTRA1 inh, ABHD4 inh)
Cc1ccccc1CSc1nnnn1-c1ccc(C(N)=O)cc1	none
CC(=O)NC(CC(=O)NNC(=O)c1cc2ccccc2cc1O)c1ccccc1 (configuration not stated)	TCR-CD3 inh 49.9 | BSA probe FL inactive | TCR-CD3 inh conf 31.0
CO[C@H]1CN(C)C(=O)c2ccc(NC(C)=O)cc2OC[C@@H](C)N(CC2CC2)C[C@@H]1C	none (no result: SIAE inh, TCR-CD3 inh, HTRA1 inh, ABHD4 inh)
C[C@@H]1CCCCO[C@@H](CN(C)C(=O)Nc2ccc3c(c2)OCO3)[C@H](C)CN([C@H](C)CO)C(=O)c2cc(NC(=O)Nc3ccc(F)cc3)ccc2O1	none (no result: SIAE inh, TCR-CD3 inh, HTRA1 inh, ABHD4 inh)
Cc1ccc(C(=O)NNC(=O)c2cc3ccccc3cc2O)cc1	TCR-CD3 inh 24.1 | BSA probe FL inactive | TCR-CD3 inh conf 25.1
O=C(c1ccc2nc(-c3ccco3)c(-c3ccco3)nc2c1)N1CCN(c2ncccn2)CC1	SIAE inh 35.5, TCR-CD3 inh 29.3, ABHD4 inh 32.6 | BSA probe FL inactive | TCR-CD3 inh conf 24.8
CCCN1[C@@H]2c3ccc(-c4ccc(OC)cc4)c(=O)n3C[C@@H]2[C@@H](CO)[C@@H]1C(=O)NCC	none (no result: SIAE inh, TCR-CD3 inh, HTRA1 inh, ABHD4 inh)
Cc1ccccc1-c1ccc2c(c1)O[C@@H](CN(C)C)[C@H](C)CN([C@@H](C)CO)S2(=O)=O	none (no result: SIAE inh, TCR-CD3 inh, HTRA1 inh, ABHD4 inh)
O=C1CC(c2ccccc2)c2cc(O)ccc2O1 (configuration not stated)	none
CCCCC(=O)NC(c1ccc(OC)c(OC)c1)c1c(O)ccc2ccccc12 (configuration not stated)	none (no result: SIAE inh, TCR-CD3 inh, ABHD4 inh)
O=C(Nc1ccc(S(=O)(=O)Nc2nccs2)cc1)c1nn(-c2ccccc2)ccc1=O	TCR-CD3 inh 20 | BSA probe FL inactive | TCR-CD3 inh conf 22
O=C(NNC(=O)c1cc2ccccc2cc1O)Nc1ccc(F)cc1F	TCR-CD3 inh 19.9 | BSA probe FL inactive | TCR-CD3 inh conf 19.1
O=C(NNC(=O)c1ccccc1OCc1ccccc1)c1ccccc1O	TCR-CD3 inh 33.4 | BSA probe FL inactive | TCR-CD3 inh conf 19.1
CC1CCc2c(C(=O)OCC(=O)Nc3cccc(S(=O)(=O)N4CCCCCC4)c3)csc2C1 (configuration not stated)	TCR-CD3 inh 32 | BSA probe FL inactive | TCR-CD3 inh conf inactive
COC(=O)c1ccc(N)cc1O	none (no result: ARNT-TACC3 inh)
COc1ccccc1/C=N/N1C(=O)c2cccc3cccc(c23)C1=O	TCR-CD3 inh 31.8 | BSA probe FL 32.6 | TCR-CD3 inh conf 19.1
C[C@@H]1CN([C@H](C)CO)S(=O)(=O)c2ccc(-c3ccccc3F)cc2O[C@@H]1CN(C)C(=O)C1CC1	none (no result: SIAE inh, TCR-CD3 inh, HTRA1 inh, ABHD4 inh)
COc1ccccc1/C=C1\SC(=S)N(CCC(=O)NNC(=O)c2ccccc2OC)C1=O	TCR-CD3 inh 28 | BSA probe FL inactive | TCR-CD3 inh conf inactive
COc1ccc(NC(=O)Nc2ccc3c(c2)C(=O)N([C@H](C)CO)C[C@H](C)[C@@H](CN(C)C(=O)Nc2c(C)noc2C)OCCCC[C@H](C)O3)cc1	none (no result: SIAE inh, TCR-CD3 inh, HTRA1 inh, ABHD4 inh)
O=C(CCC(=O)c1cccs1)NNC(=O)c1ccccc1O	TCR-CD3 inh 48 | BSA probe FL inactive | TCR-CD3 inh conf 28
CCCN1C[C@@H](C)[C@@H](OC)CN(C)C(=O)c2ccc(NC(=O)Nc3c(C)noc3C)cc2OC[C@@H]1C	none (no result: SIAE inh, TCR-CD3 inh, HTRA1 inh, ABHD4 inh)
Cc1ccc([C@H]2C(C(=O)O)=CC[C@@H](c3ccc(Cl)cc3)N2S(=O)(=O)c2ccc(C)cc2)cc1	none
COc1ccccc1OCC(=O)NNC(=O)CCCC(=O)NNC(=O)COc1ccccc1OC	TCR-CD3 inh 26 | BSA probe FL inactive | TCR-CD3 inh conf inactive
Cc1ccc(C(=O)NCCc2n[nH]c(=S)n2C)cc1	none (no result: ARNT-TACC3 inh)
O=C(N/N=C/c1cc(Cl)cc([N+](=O)[O-])c1O)C1CC1	TCR-CD3 inh 21.2 | BSA probe FL inactive | TCR-CD3 inh conf inactive
COc1ccc(-c2ccc3c(c2)O[C@H](CN(C)C(C)=O)[C@H](C)CN([C@@H](C)CO)S3(=O)=O)cc1	none (no result: SIAE inh, TCR-CD3 inh, HTRA1 inh, ABHD4 inh)
O=C(Nc1cccc(S(=O)(=O)NC2=NCCC2)c1)c1cc(-c2ccco2)nc2ccccc12	TCR-CD3 inh 23 | BSA probe FL inactive | TCR-CD3 inh conf 32
O=C1c2ccccc2C(=O)c2c1ccc(C(=O)N1CCCCC1)c2NCCO	none
C[C@H]1CN([C@@H](C)CO)C(=O)c2cc(C#CC3(O)CCCC3)cnc2O[C@@H]1CN(C)C(=O)CC1CC1	none (no result: SIAE inh, TCR-CD3 inh, HTRA1 inh, ABHD4 inh)
O=C(N/N=C/c1ccc(F)cc1)c1cc(-c2ccco2)nc2ccccc12	TCR-CD3 inh 30 | BSA probe FL inactive | TCR-CD3 inh conf 23
Cc1nnc(NC(=O)c2cc(-c3ccco3)nc3ccccc23)s1	TCR-CD3 inh 19 | BSA probe FL inactive | TCR-CD3 inh conf 20
Cc1cc2oc3ccc(NCCCn4ccnc4)cc3c(=O)c2cc1C	TCR-CD3 inh 35 | BSA probe FL inactive | TCR-CD3 inh conf 20
CN(C)C(=O)C[C@H]1C=C[C@@H](NS(=O)(=O)c2ccccc2)[C@H](CO)O1	none (no result: SIAE inh, TCR-CD3 inh, HTRA1 inh, ABHD4 inh)
CC1OC(OCC2OC(Oc3c(-c4ccc(O)cc4)oc4cc(O)cc(O)c4c3=O)C(O)C(O)C2O)C(O)C(O)C1O (configuration not stated)	TCR-CD3 inh 21.1 | BSA probe FL inactive | TCR-CD3 inh conf inactive
Cc1ccc(S(=O)(=O)N(C)C[C@@H]2OCCCC[C@H](C)Oc3ccc(NS(=O)(=O)c4cccs4)cc3C(=O)N([C@H](C)CO)C[C@H]2C)cc1	none (no result: SIAE inh, TCR-CD3 inh, HTRA1 inh, ABHD4 inh)
C[C@H](CO)N1C[C@H](C)[C@@H](CN(C)CC2CC2)Oc2ccc(NS(=O)(=O)c3cccs3)cc2CC1=O	none (no result: SIAE inh, TCR-CD3 inh, HTRA1 inh, ABHD4 inh)
O=C(O)C1=CC[C@@H](c2ccc(Cl)cc2)N(S(=O)(=O)c2ccc(Cl)cc2)[C@H]1c1ccccc1	TCR-CD3 inh 36 | BSA probe FL inactive | TCR-CD3 inh conf inactive
O=C(NNC(=O)c1ccccc1O)c1ccc(Br)cc1	TCR-CD3 inh 23 | BSA probe FL inactive | TCR-CD3 inh conf 21
CO[C@H]1CC[C@@H]2CCOc3c(C#N)cccc3C(=O)N(C)C[C@@H](C)C(=O)N(C)C[C@@H]1O2	none (no result: SIAE inh, TCR-CD3 inh, HTRA1 inh, ABHD4 inh)
CCN(CC)S(=O)(=O)c1ccc(NC(=O)COC(=O)c2ccc(NC(=O)CC#N)cc2)cc1	TCR-CD3 inh 19.7 | BSA probe FL inactive | TCR-CD3 inh conf inactive
